The text below walks through data of ChEMBL document CHEMBL4627381, “Licochalcone A Selectively Resensitizes ABCG2-Overexpressing Multidrug-Resistant Cancer Cells to Chemotherapeutic Drugs” (J Nat Prod, 2020).

The test system of one data set is S1-M1-80. The data set is described as follows: Induction of apoptosis in human S1-M1-80 cells harboring ABCG2 (unknown origin) assessed as necrotic cells at 10 uM incubated for 48 hrs by annexin V/propidium iodide staining based flow cytometry (reference value: 0.3%). Type of data set: functional. A general note: Flow cytometry measures light scatter and fluorescence of single cells or particles in a stream.

Data set [1] has as its system S1. Description: Induction of apoptosis in human S1 cells assessed as early apoptotic cells at 10 uM incubated for 48 hrs by annexin V/propidium iodide staining based flow cytometry (reference value: 2%). Type of data set: functional. Put shortly: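 S1 cells were exposed for 48 h to DMSO, 10 μM compound, 5 μM topotecan, or 5 μM topotecan plus 10 μM compound. They were then stained with 1.25 μg/mL annexin V–FITC and 0.1 mg/mL PI for 15 min at room temperature. 10000 cells per sample were analysed by flow cytometry; three independent experiments.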

Another data set is filed under the species Homo sapiens. Description: Downregulation of ABCG2 expression in human NCI-H460/MX20 cells at 0.5 to 3 uM incubated for 72 hrs by Western blot analysis. Format: functional, cell-based. The gist of the method: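 S1-M1–80 and H460-MX20 cells were treated with 0.5–3.0 μM or DMSO vehicle for 72 h, then run on SDS-PAGE and immunoblotted with BXP-21 (1:15000) for ABCG2. α-Tubulin (1:100000) served as loading control, with HRP goat anti-mouse secondary. Bands were quantified as mean ± SEM of three independent experiments.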
A general note: In western blotting, separated proteins are transferred to a membrane and probed.

The target of data set [2] is T1, Broad substrate specificity ATP-binding cassette transporter ABCG2 (Homo sapiens, UniProt Q9UNQ0).
T1 sequence (Q9UNQ0 whole entry): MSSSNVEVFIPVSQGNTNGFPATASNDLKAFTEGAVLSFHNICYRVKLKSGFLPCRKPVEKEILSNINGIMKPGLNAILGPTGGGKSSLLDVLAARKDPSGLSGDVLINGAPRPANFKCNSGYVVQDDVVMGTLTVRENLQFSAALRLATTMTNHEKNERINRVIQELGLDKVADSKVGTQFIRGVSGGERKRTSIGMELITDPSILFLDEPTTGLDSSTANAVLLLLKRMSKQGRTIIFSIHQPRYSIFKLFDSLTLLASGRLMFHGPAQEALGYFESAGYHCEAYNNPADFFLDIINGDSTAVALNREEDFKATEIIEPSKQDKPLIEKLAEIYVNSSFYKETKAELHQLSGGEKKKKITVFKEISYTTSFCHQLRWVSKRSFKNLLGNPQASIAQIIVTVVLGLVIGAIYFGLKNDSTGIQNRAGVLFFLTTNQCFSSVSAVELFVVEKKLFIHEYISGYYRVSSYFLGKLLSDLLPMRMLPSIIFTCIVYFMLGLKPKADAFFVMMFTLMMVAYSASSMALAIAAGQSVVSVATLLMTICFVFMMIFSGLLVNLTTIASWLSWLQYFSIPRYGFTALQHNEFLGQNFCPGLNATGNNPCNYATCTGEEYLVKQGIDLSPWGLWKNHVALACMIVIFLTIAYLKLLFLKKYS
Description: Inhibition of ABCG2 (unknown origin)-mediated pheophorbide A efflux in H460-MX20 cells incubated for 1 hr by FACScan flow cytometry. Format: cell-based. The gist of the method: (§1)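 Cells held drug-free 7 days. 3 × 10^5 cells were suspended in IMDM with 5% FCS and loaded with pheophorbide A (ex 395/em 670 nm) for 1 h, with or without LCA (20 μM for single-concentration accumulation) or Ko143 3 μM as reference. Read immediately by flow cytometry. Efflux inhibition was run over a concentration range; mean ± SD of three experiments.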

Data set [3] deals with T1, Broad substrate specificity ATP-binding cassette transporter ABCG2. The data set is described as follows: Modulation of ABCG2 (unknown origin) expressed in S1-M1-80 cells assessed as increase in intracellular pheophorbide A accumulation at 20 uM incubated for 1 hr by FACScan flow cytometry. Format: cell-based. As to conditions: s1-m1-80, 1 h. The gist of the method:
as §1

For data set [4], the target named is T2, Multidrug resistance-associated protein 1 (Homo sapiens, UniProt P33527). The data set is described as follows: Modulation of human ABCC1 expressed in HEK293/MRP1 cells assessed as increase in intracellular calcein-AM accumulation at 20 uM incubated for 10 mins by FACScan flow cytometry. Type of data set: cell-based. The gist of the method: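 Cells held drug-free 7 days. 3 × 10^5 cells in IMDM with 5% FCS were loaded with calcein-AM for 10 min, with or without 20 μM LCA. Reference inhibitors were tariquidar 3 μM (ABCB1) and MK-571 25 μM (ABCC1). Calcein fluorescence (ex 485/em 535 nm) was read by flow cytometry; at least three independent experiments.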

The next data set deals with NCI-H460. The data set is described as follows: Effect on topotecan-induced cytotoxicity against human H460 cells assessed as fold change in topotecan IC50 at 3 uM after 72 hrs by MTT assay relative to topotecan IC50. Type of data set: functional. Put shortly: (§2)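 Parental S1 colon and H460 lung cancer cells were exposed for 72 h to a mitoxantrone or topotecan concentration series, with or without modulator at 0.5–3.0 μM, and read by MTT. Fold-reversal is IC50 without modulator divided by IC50 with modulator, taken from dose-response curves of three independent experiments.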
On the technique in general: Formazan colour is commonly taken as a measure of viable cells.

Data set [5] concerns S1. Description: Effect on topotecan-induced cytotoxicity against human S1 cells assessed as fold change in topotecan IC50 at 2 uM after 72 hrs by MTT assay relative to topotecan IC50. Format: functional. Put shortly:
as §2

Data set [6] addresses T1, Broad substrate specificity ATP-binding cassette transporter ABCG2. Description: Reversal of ABCG2 (unknown origin)-mediated multidrug resistance in human S1-M1-80 cells assessed as fold-change in mitoxantrone IC50 at 2 uM after 72 hrs by MTT assay relative to mitoxantrone IC50. Type of data set: cell-based. The conditions noted are these: s1-m1-80, 72 h. Put shortly: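 MTT readout in S1-M1-80 colon cancer cells (mitoxantrone-selected, held in 80 μM mitoxantrone, then drug-free 7 days before assay). Cells were seeded at 5000/well for 24 h, then given increasing mitoxantrone or topotecan with DMSO or non-toxic modulator for 72 h at 37 °C. IC50 came from fitted dose-response curves (at least three independent experiments). Fold-reversal = IC50 without modulator ÷ IC50 with modulator.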

Data set [7] deals with HEK293. Description: Effect on topotecan-induced cytotoxicity against HEK293 cells assessed as fold change in topotecan IC50 at 1 uM after 72 hrs by CCK8 assay relative to topotecan IC50. Type of data set: cell-based. The conditions noted are these: human, hek293, 72 h. The gist of the method:
(§3)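 Reversal assay in parental pcDNA-HEK293 and transfected HEK293 lines (ABCB1 for colchicine, ABCC1 for etoposide, ABCG2 for mitoxantrone/topotecan). Substrate drug series was given with or without nontoxic modulator (0.5, 1.0, 2.0 or 3.0 μM) for 72 h, with a CCK-8 read-out. Fold-reversal is substrate IC50 without modulator divided by IC50 with modulator. Three independent experiments.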

Data set [8] has as its target T2, Multidrug resistance-associated protein 1. The data set is described as follows: Reversal of human ABCC1-mediated multidrug resistance in HEK293/MRP1 cells assessed as fold-change in etoposide IC50 at 2 uM after 72 hrs by CCK8 relative to etoposide IC50. Format: cell-based. The gist of the method: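 Cells were seeded at 5000/well for 24 h, then given colchicine, etoposide, mitoxantrone or topotecan ± non-toxic modulator (0.5–3.0 μM) for 72 h, with DMSO up to 0.5%. IC50 came from fitted curves (mean ± SD, three experiments). Fold-reversal = IC50 without modulator ÷ IC50 with modulator.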

Data set [9] has as its system HEK293. Description: Effect on etoposide-induced cytotoxicity against HEK293 cells assessed as fold change in etoposide IC50 at 0.5 uM after 72 hrs by CCK8 assay relative to etoposide IC50. Type of data set: cell-based. The conditions noted are these: human, hek293, 72 h. Put shortly:
as §3

For data set [10], the system named is HEK293. The data set is described as follows: Effect on Colchicine-induced cytotoxicity against HEK293 cells assessed as fold change in colchicine IC50 at 1 uM after 72 hrs by CCK8 assay relative to colchicine IC50. Format: cell-based. As to conditions: human, hek293, 72 h. The gist of the method:
as §3

Calls of active or inactive are those of the source. The rule behind the calls is not given here.

T2 sequence (P33527 whole entry): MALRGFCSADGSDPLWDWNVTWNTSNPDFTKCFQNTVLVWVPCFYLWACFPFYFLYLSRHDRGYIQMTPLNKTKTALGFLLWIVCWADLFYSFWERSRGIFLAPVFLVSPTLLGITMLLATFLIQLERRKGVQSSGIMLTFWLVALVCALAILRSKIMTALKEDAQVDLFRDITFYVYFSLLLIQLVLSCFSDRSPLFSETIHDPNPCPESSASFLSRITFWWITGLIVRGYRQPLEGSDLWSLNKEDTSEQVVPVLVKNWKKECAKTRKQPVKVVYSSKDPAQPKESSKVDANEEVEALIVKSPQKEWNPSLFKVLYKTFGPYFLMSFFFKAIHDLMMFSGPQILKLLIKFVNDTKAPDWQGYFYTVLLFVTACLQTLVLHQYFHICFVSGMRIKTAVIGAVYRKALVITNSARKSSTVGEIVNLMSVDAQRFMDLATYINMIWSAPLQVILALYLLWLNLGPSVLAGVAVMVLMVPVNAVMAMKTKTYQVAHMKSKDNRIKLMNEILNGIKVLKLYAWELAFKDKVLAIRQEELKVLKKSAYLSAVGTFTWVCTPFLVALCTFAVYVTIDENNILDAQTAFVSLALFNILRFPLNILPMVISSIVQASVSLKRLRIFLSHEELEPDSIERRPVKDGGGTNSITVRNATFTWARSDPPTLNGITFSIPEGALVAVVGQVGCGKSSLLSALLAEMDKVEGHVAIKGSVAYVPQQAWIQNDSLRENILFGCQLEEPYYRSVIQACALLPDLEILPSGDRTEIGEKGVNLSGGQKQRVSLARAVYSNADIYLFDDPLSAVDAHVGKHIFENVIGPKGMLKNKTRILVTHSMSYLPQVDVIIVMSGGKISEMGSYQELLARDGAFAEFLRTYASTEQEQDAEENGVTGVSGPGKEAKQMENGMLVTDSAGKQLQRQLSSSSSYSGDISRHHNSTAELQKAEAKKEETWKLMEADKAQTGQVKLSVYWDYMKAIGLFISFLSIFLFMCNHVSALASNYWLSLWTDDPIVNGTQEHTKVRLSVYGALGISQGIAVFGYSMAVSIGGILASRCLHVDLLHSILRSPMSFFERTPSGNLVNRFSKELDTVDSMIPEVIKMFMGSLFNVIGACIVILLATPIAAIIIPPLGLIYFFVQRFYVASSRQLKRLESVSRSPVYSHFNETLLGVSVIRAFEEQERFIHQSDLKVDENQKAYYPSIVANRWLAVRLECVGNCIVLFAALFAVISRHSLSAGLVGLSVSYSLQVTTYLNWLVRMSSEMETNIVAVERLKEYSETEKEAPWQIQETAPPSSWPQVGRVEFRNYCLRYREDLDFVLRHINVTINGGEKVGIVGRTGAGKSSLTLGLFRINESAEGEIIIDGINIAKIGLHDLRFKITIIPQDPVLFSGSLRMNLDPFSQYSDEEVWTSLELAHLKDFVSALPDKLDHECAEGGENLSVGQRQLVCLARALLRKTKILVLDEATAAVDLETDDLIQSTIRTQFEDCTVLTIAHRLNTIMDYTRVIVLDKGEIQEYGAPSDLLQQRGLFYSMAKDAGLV

In the case of `C=CC(C)(C)c1cc(/C=C/C(=O)c2ccc(O)cc2)c(OC)cc1O` [LICOAGROCHACONE A], the Activity was 0.2% in the data set on S1-M1-80, 1.7% in the data set with S1 [1], “Active” in data set [3] and “Not Active” in data set [4]. In addition, the outcome in the data set filed under Homo sapiens was inactive. The “inhibition (INH)” value in data set [2] is “Dose-dependent effect”. Besides, the “fold change (FC)” value with NCI-H460 came out at 1.7; in the data set on S1 [5], 0.9; in data set [6], 28; in the data set on HEK293 [7] it was 1; in [8], 1; with HEK293 [9], 0.7. Besides, the “fold change (FC)” value in the data set with HEK293 [10] was 1.1.
